From ChEMBL document CHEMBL4765352, “Discovery of AdipoRon analogues as novel AMPK activators without inhibiting mitochondrial complex I” (Eur J Med Chem, 2020)
Activity calls are given as the source filed them. No cut-off for these calls is given here.

Key:
A549 = assay: Cytotoxicity against human A549 cells assessed as reduction in cell viability at 5 to 20 uM incubated for 72 hrs by MTT assay; assay type: cell-based; settings: a549, 72 h, dose 5-20 µM
In short: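 MTT viability assay in C2C12, HepG2 and A549 cells. Exposure was 24 h or 72 h for C2C12 and 72 h for HepG2 and A549. Three replicates per group, compared with the 0 μM group by Student's t test.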

[1] = Metabolic stability in human liver microsomes assessed as compound remaining preincubated for 5 mins followed by NADPH addition and measured up to 45 mins by LC/MS analysis; assay type: ADME, Microsome; settings: time 50 min, read-out: Stabilty
In short: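 Compound was preincubated with mouse (ICR/CD-1) or human liver microsomes in potassium phosphate buffer at 37 °C for 5 min, then NADPH was added to start the reaction. Samples were quenched with acetonitrile containing tolbutamide internal standard at 0, 5, 15, 30 and 45 min. Parent compound measured by LC/MS; ketanserin served as control.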

Mus musculus [2] = assay: Hypoglycemic activity in 6 hrs fasted ig dosed normal lean C57BL/6 mouse assessed as improved glucose tolerance pretreated for 2 hrs followed by glucose challenge and measured up to 90 mins post glucose challenge starting from 120 mins prior to […] by IPGTT; assay type: functional, organism-based; settings: dose 25-100 mg/kg, time 210.0 min
In short: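 C57BL/6 mice (male, 8-10 weeks, n=6 per group) fasted 6 h, then given compound or vehicle intragastrically. Two hours later, 20% glucose was injected i.p. at 2 g/kg. Tail-vein glucose read by glucometer at -120, 0, 20, 40, 60 and 90 min, and net AUC calculated. Doses were 25, 50 and 100 mg/kg.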

Mus musculus [3] = species on record: Mus musculus; assay: Improvement in lipid homeostasis in db/db mouse assessed as effect on serum triglyceride level; assay type: functional, organism-based
[4] = Toxicity in C57BL/6 mouse assessed as change in heart weight/body weight ratio at 50 to 200 mg/kg, ig administered for 4 weeks; assay type: organism-based; settings: in vivo, po, 672 h, dose 50-200 mg/kg
In short: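 Male C57BL/6 mice (6 per group) given 50, 100 or 200 mg/kg intragastrically daily for 4 weeks. Saline-perfused hearts were weighed and examined for gross morphology, with representative hearts chosen by similar body weight. Heart weight was expressed relative to body weight and to tibia length.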

Mus musculus [5] = assay: Activation of AMPK in normal lean C57BL/6 mouse assessed as increase in phosphorylated ACC level in skeletal muscle at 100 mg/kg, ig administered for 4 weeks by Western blot analysis; assay type: functional, organism-based; settings: Skeletal muscle tissue
In short: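 Male C57BL/6 mice, 9 weeks old, dosed intragastrically once daily for 4 weeks alongside vehicle controls. Heart and skeletal muscle were homogenized in RIPA buffer with protease/phosphatase inhibitors and centrifuged at 10,600 g for 20 min. About 30 µg protein was blotted for p-AMPK and p-ACC and detected by ECL.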

CC(C)(Oc1ccc(Cl)cc1)C(=O)Nc1ccc(OCc2ccc(C#N)cc2)cc1
Activity (A549): Non-Toxic | remaining at 0.75 h [1]: 74% | Activity (Mus musculus [2]): Dose-dependent effect | Activity (Mus musculus [3]): inactive | Activity [4]: Non-Toxic | Activity (Mus musculus [5]): Active
